The text below walks through data of ChEMBL document CHEMBL4680226, “Design, synthesis, and evaluation of N-phenyl-4-(2-phenylsulfonamido)-benzamides as microtubule-targeting agents in drug-resistant cancer cells, displaying HDAC inhibitory response” (Eur J Med Chem, 2020).

Usually GI50 stands for the concentration that inhibits growth by half. Low readings indicate more potent growth inhibition, high ones less potent growth inhibition. The term IC50 denotes the concentration needed to halve the response being measured.

Activity calls are given as the source filed them. The calls are words filed in the database; no cut-off is given here.

In one assay the test system is KB. In words: Antiproliferative activity against human KB cells incubated for 48 hrs by SRB assay. The assay is classed as functional. The method in brief: (§1)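 KB parental and resistant sublines kept in RPMI 1640 with 5% FBS at 37 °C, 5% CO2. Cells plated, left overnight, then given graded compound concentrations for 48 h. A time-zero plate was fixed with 10% TCA at dosing. Cells were stained with 0.4% SRB in 1% acetic acid, unbound dye washed off, bound dye dissolved in 10 mM Tris base, and absorbance read at 515 nm.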
(In general: The SRB assay estimates cell density from bound dye.)

A short description of assay [1]: Antiproliferative activity against human KB7D cells incubated for 48 hrs by SRB assay. The assay is classed as functional. The method, boiled down: as §1
A short description of assay [2]: Antiproliferative activity against human KB-VIN cells incubated for 48 hrs by SRB assay. The assay is classed as functional. The following applies: KBVIN. The method, boiled down: as §1
For assay [3], the system named is KB7D. Briefly: Induction of apoptosis in human KB7D cells assessed as increase in activated gammaH2AX expression at 0.1 uM measured after 24 hrs by Western blot analysis. It counts as functional, cell-based. The method, boiled down:
(§2)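 Resistant KB cells attached overnight, then drug-treated at the stated concentrations and times (24 h or 48 h). Lysates were immunoblotted for cleaved PARP, caspase-3, -8 and -9, and γH2AX, with anti-mouse or anti-rabbit IgG secondaries.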

Assay [4] relates to KB-VIN. In words: Induction of apoptosis in human KB-VIN cells assessed as increase in cleaved caspase-3 expression at 0.01 to 0.5 uM by Western blot analysis. The settings on record: dose 0.01-0.5 µM. It counts as functional, cell-based. The method, boiled down: as §2
(In general: In western blotting, separated proteins are transferred to a membrane and probed.)

For the next assay, the target named is Histone deacetylase 1 (Homo sapiens, UniProt Q13547). Briefly: Inhibition of recombinant human full-length C-terminal FLAG-His tagged HDAC1 (1 to 482 residues) expressed in Sf21 insect cells using RHK-K(Ac)-AMC as substrate measured after 60 mins by fluorescence assay.
In another assay the target is Histone deacetylase 2 (Homo sapiens, UniProt Q92769). In words: Inhibition of recombinant human C-terminal GST-tagged HDAC2 (1 to 488 residues) expressed in baculovirus infected insect cells using RHKKAc-AMC as substrate measured after 60 mins by fluorescence assay.
Assay [5] deals with KB-VIN. Briefly: Induction of apoptosis in human KB-VIN cells assessed as increase in cleaved caspase-9 expression at 0.01 to 0.5 uM by Western blot analysis. The assay is classed as functional, cell-based. The settings on record: dose 0.01-0.5 µM. The method, boiled down: as §2
The target in assay [6] is Histone deacetylase 3/Nuclear receptor corepressor 2 (HDAC3/NCoR2) (Homo sapiens, UniProt O15379). Briefly: Inhibition of human recombinant HDAC3/NCOR2 using RHKKAc-AMC as substrate measured after 60 mins by fluorescence assay. It counts as protein-complex assay.
The next assay addresses T1, Histone deacetylase 8 (Homo sapiens, UniProt Q9BY41).
T1 sequence (Q9BY41 whole entry): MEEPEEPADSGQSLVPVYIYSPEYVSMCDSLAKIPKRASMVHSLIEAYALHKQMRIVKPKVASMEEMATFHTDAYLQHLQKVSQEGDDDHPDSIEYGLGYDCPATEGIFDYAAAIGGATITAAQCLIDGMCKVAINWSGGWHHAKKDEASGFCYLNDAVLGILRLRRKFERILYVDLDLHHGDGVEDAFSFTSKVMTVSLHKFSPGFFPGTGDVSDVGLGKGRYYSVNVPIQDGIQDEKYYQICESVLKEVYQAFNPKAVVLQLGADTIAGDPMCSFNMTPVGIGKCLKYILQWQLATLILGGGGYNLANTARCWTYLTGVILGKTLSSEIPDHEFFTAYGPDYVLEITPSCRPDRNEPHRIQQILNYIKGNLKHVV
In words: Inhibition of human recombinant HDAC8 using RHKAcKAc-AMC as substrate measured after 60 mins by fluorescence assay.

Assay [7] concerns KB-VIN. Briefly: Induction of apoptosis in human KB-VIN cells assessed as increase in cleaved PARP expression at 0.01 to 0.5 uM by Western blot analysis. The assay is classed as functional, cell-based. The following applies: dose 0.01-0.5 µM. The method in brief:
as §2

Assay [8] deals with KB-VIN. In words: Induction of apoptosis in human KB-VIN cells assessed as increase in cleaved caspase-8 expression at 0.01 to 0.5 uM by Western blot analysis. It counts as functional, cell-based. The settings on record: dose 0.01-0.5 µM. The method in brief:
as §2

The test system of assay [9] is KB7D. In words: Induction of apoptosis in human KB7D cells assessed as increase in activated gammaH2AX expression at 5 uM measured after 24 hrs by Western blot analysis. The assay is classed as functional, cell-based. The method in brief: as §2
In assay [10] the test system is KB7D. In words: Induction of apoptosis in human KB7D cells assessed as increase in activated gammaH2AX expression measured after 24 hrs by Western blot analysis. The assay is classed as functional, cell-based. The method, boiled down:
as §2

Chain of Histone deacetylase 3/Nuclear receptor corepressor 2 (HDAC3/NCoR2) (O15379 whole entry): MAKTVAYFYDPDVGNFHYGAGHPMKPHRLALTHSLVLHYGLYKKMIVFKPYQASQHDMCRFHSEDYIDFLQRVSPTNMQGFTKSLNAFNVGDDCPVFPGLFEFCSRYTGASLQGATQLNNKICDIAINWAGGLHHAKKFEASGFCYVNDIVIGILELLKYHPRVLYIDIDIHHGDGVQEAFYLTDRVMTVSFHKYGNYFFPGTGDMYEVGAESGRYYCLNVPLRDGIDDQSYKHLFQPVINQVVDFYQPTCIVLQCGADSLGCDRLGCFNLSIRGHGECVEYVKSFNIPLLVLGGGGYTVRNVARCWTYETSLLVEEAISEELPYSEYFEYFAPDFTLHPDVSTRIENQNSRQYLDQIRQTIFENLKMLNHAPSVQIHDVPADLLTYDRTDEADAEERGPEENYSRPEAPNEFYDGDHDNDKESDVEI
Chain of Histone deacetylase 3/Nuclear receptor corepressor 2 (HDAC3/NCoR2) (Q9Y618 whole entry, further chain): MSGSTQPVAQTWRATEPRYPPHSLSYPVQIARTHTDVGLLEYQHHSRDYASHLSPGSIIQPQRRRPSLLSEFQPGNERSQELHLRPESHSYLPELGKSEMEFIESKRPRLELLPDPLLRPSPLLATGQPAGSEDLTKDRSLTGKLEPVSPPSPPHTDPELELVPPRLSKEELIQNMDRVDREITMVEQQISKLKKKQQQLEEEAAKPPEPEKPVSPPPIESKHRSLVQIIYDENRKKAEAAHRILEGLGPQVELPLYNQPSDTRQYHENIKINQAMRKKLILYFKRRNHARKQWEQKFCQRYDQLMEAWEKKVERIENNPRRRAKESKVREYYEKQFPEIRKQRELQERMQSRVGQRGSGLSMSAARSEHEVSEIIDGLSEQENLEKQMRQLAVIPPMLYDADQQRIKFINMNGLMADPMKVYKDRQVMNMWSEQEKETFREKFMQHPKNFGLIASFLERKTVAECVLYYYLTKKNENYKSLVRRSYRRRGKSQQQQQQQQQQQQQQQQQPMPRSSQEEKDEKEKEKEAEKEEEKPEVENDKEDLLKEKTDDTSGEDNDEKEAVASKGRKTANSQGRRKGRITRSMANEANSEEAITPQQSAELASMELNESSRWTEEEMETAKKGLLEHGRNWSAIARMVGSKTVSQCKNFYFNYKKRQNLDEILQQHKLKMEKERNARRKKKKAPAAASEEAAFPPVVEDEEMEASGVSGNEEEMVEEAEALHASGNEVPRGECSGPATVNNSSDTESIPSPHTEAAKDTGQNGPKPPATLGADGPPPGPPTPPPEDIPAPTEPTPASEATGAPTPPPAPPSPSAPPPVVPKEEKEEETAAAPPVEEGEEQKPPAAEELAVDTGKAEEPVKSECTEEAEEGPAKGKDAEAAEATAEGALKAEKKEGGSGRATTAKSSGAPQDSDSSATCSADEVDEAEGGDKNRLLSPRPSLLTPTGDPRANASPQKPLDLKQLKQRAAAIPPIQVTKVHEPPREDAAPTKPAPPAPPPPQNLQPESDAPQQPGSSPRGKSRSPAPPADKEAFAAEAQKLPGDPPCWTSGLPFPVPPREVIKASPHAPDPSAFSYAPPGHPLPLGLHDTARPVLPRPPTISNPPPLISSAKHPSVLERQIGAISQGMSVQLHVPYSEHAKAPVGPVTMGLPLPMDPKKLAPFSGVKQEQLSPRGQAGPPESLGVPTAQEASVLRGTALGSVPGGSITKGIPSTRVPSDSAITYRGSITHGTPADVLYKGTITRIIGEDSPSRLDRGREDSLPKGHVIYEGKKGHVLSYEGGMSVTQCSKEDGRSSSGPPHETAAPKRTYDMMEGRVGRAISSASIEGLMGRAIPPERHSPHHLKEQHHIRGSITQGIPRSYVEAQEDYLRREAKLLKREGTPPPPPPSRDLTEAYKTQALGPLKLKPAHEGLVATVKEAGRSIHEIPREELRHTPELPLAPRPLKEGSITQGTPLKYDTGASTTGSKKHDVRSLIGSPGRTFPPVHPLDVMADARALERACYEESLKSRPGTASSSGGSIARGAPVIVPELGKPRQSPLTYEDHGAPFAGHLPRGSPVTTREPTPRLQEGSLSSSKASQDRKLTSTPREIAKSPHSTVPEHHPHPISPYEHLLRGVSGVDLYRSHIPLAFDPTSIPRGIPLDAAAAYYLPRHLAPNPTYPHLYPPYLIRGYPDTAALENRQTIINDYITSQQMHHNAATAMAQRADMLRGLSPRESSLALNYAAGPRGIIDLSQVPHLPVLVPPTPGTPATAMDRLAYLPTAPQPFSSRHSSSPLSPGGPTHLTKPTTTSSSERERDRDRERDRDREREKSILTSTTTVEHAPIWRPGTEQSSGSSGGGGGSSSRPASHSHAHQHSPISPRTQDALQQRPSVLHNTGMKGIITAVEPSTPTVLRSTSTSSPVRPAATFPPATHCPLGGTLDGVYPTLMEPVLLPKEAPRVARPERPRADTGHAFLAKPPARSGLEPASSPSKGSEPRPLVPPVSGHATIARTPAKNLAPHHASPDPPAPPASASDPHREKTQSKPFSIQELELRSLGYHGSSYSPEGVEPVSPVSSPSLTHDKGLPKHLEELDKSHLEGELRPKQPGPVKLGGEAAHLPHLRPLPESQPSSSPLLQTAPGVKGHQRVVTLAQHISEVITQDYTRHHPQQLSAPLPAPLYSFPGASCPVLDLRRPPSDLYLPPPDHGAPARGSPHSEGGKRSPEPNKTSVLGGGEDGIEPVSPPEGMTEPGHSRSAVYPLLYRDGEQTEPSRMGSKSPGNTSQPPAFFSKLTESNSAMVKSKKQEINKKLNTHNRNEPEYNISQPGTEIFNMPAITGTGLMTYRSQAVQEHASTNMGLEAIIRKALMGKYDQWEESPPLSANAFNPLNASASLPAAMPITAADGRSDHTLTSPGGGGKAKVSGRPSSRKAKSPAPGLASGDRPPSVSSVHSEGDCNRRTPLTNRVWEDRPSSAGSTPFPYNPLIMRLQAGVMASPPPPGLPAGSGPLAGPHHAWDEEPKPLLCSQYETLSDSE
Chain of Histone deacetylase 1 (Q13547 whole entry, the tested form may be a part): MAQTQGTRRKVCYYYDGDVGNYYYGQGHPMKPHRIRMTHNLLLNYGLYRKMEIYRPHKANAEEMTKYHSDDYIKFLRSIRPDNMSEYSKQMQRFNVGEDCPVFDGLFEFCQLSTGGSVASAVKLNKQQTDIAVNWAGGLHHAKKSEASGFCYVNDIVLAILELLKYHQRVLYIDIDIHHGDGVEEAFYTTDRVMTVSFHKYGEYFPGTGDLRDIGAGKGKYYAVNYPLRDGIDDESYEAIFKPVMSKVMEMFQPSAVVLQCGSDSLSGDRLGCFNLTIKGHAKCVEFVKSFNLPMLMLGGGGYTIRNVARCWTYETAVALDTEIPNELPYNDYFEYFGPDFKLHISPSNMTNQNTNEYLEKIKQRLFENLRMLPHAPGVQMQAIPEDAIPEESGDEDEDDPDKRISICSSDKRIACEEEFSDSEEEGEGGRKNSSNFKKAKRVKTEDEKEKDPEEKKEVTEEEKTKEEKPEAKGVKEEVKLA
Chain of Histone deacetylase 2 (Q92769 whole entry, the tested form may be a part): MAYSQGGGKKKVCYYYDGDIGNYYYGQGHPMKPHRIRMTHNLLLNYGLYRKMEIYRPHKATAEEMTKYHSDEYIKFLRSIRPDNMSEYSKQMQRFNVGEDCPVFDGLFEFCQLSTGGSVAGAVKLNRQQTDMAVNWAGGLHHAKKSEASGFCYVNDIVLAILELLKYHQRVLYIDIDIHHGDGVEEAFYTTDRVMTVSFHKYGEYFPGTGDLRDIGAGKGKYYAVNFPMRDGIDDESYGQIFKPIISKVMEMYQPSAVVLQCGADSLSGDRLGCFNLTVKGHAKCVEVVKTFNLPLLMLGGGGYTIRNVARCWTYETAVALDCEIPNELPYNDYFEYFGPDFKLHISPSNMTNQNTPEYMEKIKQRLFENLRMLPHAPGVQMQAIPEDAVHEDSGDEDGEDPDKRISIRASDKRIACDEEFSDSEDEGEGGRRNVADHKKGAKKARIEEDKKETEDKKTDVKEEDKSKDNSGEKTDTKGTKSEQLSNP

Take `COc1ccc(S(=O)(=O)Nc2ccccc2CCc2ccc(C(=O)Nc3ccccc3O)cc2)cc1`: the GI50 in the assay on KB worked out at 472 nM.
Regarding `COc1ccc(S(=O)(=O)Nc2cccnc2Nc2ccc(O)cc2)cc1` [ABT-751], the figures for the GI50 (with KB; in assay [1]; in assay [2]) were 801 nM, 444 nM and 2070 nM, respectively. Besides, in the assay on KB7D [3], the outcome was Active.
`COc1ccc(S(=O)(=O)Nc2ccccc2CCc2ccc(C(=O)Nc3cc(F)ccc3N)cc2)cc1`: the result with KB-VIN [4], with KB-VIN [5], in the assay with KB-VIN [7] and in the assay with KB-VIN [8] was Active. The half-maximal inhibitory concentration (IC50) on Histone deacetylase 1 is over 10000 nM; on Histone deacetylase 2, 9080 nM; in assay [6], 1750 nM; on Histone deacetylase 8, over 10000 nM. In addition, the 50% growth inhibitory concentration (GI50) in the assay on KB is 66 nM; in assay [1] it was 12 nM; in [2], 29 nM.
On to `COc1ccc(S(=O)(=O)Nc2ccccc2CCc2ccc(C(=O)Nc3cccc(N)c3)cc2)cc1`, for which the 50% growth inhibitory concentration (GI50) in the assay with KB was 697 nM.
With `COc1ccc(S(=O)(=O)Nc2ccccc2/C=C/c2ccc(C(=O)Nc3ccccc3N)cc2)cc1`, in the assay on KB, the GI50 amounted to 660 nM.
As for `COc1ccc(S(=O)(=O)Nc2ccc(CCc3ccc(C(=O)Nc4ccccc4N)cc3)cc2)cc1`, the GI50 in the assay on KB is over 10000 nM.
Still for that read-out and setting: then `Nc1ccccc1NC(=O)c1ccc(CCc2ccccc2NS(=O)(=O)c2ccc(Cl)cc2)cc1`, with 448 nM.
`COc1ccc(S(=O)(=O)Nc2ccccc2-c2ccc(C(=O)Nc3ccccc3N)cc2)cc1` gave a GI50 in the assay on KB of 442 nM.
In the assay on KB, `Nc1ccccc1NC(=O)c1ccc(CCc2ccccc2NS(=O)(=O)c2ccc(F)cc2)cc1` yielded a GI50 of 884 nM.
As to `Nc1ccccc1NC(=O)c1ccc(CCc2ccccc2NS(=O)(=O)c2ccccc2)cc1`, the GI50 in the assay with KB is 456 nM.
`COc1ccc(S(=O)(=O)Nc2ccccc2CCc2ccc(C(=O)Nc3ccccc3)cc2)cc1` came in with a GI50 with KB of 137 nM.
On the same count and under the same terms, to `COc1ccc(S(=O)(=O)Nc2ccccc2CCc2ccccc2)cc1` belongs 4410 nM.
As to `COc1ccc(S(=O)(=O)Nc2ccccc2CCc2ccc(C(=O)Nc3ccccc3N)cc2)cc1`, the result in the assay with KB-VIN [4], in the assay on KB-VIN [5], with KB-VIN [7] and in the assay with KB-VIN [8] was Active. Moreover, the concentration for half-maximal inhibition (IC50) at Histone deacetylase 1 is 1190 nM; at Histone deacetylase 2 it was over 10000 nM; in [6], 2550 nM; at Histone deacetylase 8, over 10000 nM. The GI50 in the assay on KB amounted to 23 nM; in [1], 22 nM; in assay [2], 31 nM.
Compound `COc1ccc(S(=O)(=O)Nc2ccccc2CCc2ccc(C(=O)Nc3ccccc3N)cc2)cc1OC` displayed a GI50 in the assay with KB of 888 nM.
`Nc1ccccc1NC(=O)c1ccc(CCc2ccccc2)cc1` came in with a 50% growth inhibitory concentration (GI50) with KB of over 10000 nM.
For `Nc1ccccc1NC(=O)c1ccc(CNC(=O)OCc2cccnc2)cc1` [ENTINOSTAT], in the assay on KB7D [9], the outcome was Active. Moreover, the 50% growth inhibitory concentration (GI50) was 6630 nM in the assay on KB, 5680 nM in assay [1] and 7710 nM in [2].
In turn, `Nc1ccccc1NC(=O)c1ccc(CCc2ccccc2NS(=O)(=O)c2ccc(Br)cc2)cc1` came in with a GI50 in the assay with KB of 124 nM.
Still for that read-out and setting: then `COc1ccc(S(=O)(=O)Nc2cccc(CCc3ccc(C(=O)Nc4ccccc4N)cc3)c2)cc1`, with 678 nM; and `N#Cc1ccc(S(=O)(=O)Nc2ccccc2CCc2ccc(C(=O)Nc3ccccc3N)cc2)cc1`, with 790 nM; and `COc1ccc(S(=O)(=O)Nc2ccccc2CCc2ccc(C(=O)NO)cc2)cc1`, with over 10000 nM.
In the case of `COc1ccc(S(=O)(=O)Nc2ccccc2OCc2ccc(C(=O)Nc3ccccc3N)cc2)cc1`, the IC50 on Histone deacetylase 1 was 5450 nM; on Histone deacetylase 2, 4950 nM; in [6], 7920 nM; at Histone deacetylase 8, over 10000 nM. Also, the GI50 in the assay with KB is 60 nM; in assay [1] it was 62 nM; in assay [2] it was 42 nM.
In the case of `COc1cccc(S(=O)(=O)Nc2ccccc2CCc2ccc(C(=O)Nc3ccccc3N)cc2)c1`, it took 462 nM to inhibit growth in the assay with KB by half (GI50).
The same measure, in the same setting: then `COc1ccc(S(=O)(=O)Nc2ccccc2CCc2ccc(C(=O)Nc3ccc(N)cc3)cc2)cc1`, with 286 nM.
In the case of `COc1cc([C@@H]2c3cc4c(cc3[C@@H](O[C@@H]3O[C@@H]5CO[C@@H](C)O[C@H]5[C@H](O)[C@H]3O)[C@H]3COC(=O)[C@H]23)OCO4)cc(OC)c1O` [ETOPOSIDE], the GI50 in the assay with KB came to 8390 nM; in assay [1] it was 98600 nM. In addition, in the assay on KB7D [10], the result was Active.
